# According to ChEMBL document CHEMBL1129433, “On the bioisosteric potential of diazines: diazine analogues of the combined thromboxane A2 receptor antagonist and synthetase inhibitor Ridogrel” (J Med Chem, 1996):
# Columns and labels:
# [1] = target: T1, Thromboxane A2 receptor (Homo sapiens, UniProt P21731); experiment: TXA2 receptor antagonism, measured by the displacement of [3H]SQ29,548 from the PGH-2/TXA-2 receptor on human platelets; type: functional
# T1 sequence (P21731 whole entry): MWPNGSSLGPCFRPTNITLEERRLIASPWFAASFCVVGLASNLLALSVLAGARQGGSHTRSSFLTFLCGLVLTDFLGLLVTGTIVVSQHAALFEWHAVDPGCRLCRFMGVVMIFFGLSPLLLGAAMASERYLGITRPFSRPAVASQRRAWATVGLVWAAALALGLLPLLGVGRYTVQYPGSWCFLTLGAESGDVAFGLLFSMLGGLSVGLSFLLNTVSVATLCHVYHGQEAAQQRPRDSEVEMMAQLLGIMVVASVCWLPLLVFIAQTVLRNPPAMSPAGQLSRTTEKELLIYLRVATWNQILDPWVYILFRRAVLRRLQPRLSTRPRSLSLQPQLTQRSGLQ
# How it was run: (§1)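 Human gel-filtered platelets were used. Nonspecific binding was defined with U 46,619 at 30 µM final in place of the test compound. IC50 is the concentration giving 50% displacement of [³H]SQ 29,548.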
# [2] = target: T2, Thromboxane-A synthase (Homo sapiens, UniProt P24557); experiment: TXA2 synthetase inhibition measured by the inhibition of TXB2 formation by human gel-filtered platelets incubated with [14C]arachidonic acid
# T2 sequence (P24557 whole entry): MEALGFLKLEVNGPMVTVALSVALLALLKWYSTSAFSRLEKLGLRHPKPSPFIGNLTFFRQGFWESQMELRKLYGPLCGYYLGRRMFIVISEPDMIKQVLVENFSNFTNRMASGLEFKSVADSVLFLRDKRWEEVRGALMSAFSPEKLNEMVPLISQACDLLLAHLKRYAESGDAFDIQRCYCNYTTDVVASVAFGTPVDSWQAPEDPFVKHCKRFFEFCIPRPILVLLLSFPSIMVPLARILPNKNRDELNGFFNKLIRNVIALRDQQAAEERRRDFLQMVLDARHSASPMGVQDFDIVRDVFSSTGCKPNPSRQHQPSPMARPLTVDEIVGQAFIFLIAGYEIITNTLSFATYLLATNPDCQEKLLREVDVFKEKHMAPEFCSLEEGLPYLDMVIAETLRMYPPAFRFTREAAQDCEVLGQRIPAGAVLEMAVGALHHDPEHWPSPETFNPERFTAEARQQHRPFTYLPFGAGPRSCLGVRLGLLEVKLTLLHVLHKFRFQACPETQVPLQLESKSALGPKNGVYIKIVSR
# [3] = organism: Homo sapiens; experiment: Inhibition of collagen-induced platelet aggregation in human platelet rich plasma; type: functional
# How it was run: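 PRP and PPP were prepared from human blood by centrifugation at 1000 rpm and 4000 rpm respectively, each for 10 min at 10 °C. PRP was adjusted to […]. Collagen was 0.53 µg/mL final. Optical density of stirred PRP was recorded for 4 min, at least in duplicate. PRP and PPP set 0% and 100% light transmission. EC50 was taken from the concentration–inhibition curve.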
# [4] = organism: Homo sapiens; experiment: In vitro inhibition of collagen-induced platelet aggregation in human platelet-rich plasma (PRP) at 273 uM; type: functional
# [5] = organism: Homo sapiens; experiment: In vitro inhibition of collagen-induced platelet aggregation in human platelet-rich plasma (PRP) at 291 uM; type: functional
# [6] = organism: Homo sapiens; experiment: In vitro inhibition of collagen-induced platelet aggregation in human platelet-rich plasma (PRP) at 278uM; type: functional
# [7] = target: T1, Thromboxane A2 receptor; experiment: TXA2 receptor antagonism, measured by the displacement of [3H]SQ-29548 from the PGH-2/TXA-2 receptor on human platelets; type: functional; how it was run: as §1
Compound,IC50 [1] [µM],IC50 [2] [µM],EC50 [3] [µM],other results
O=C(O)CCCCCO/N=C(\c1ccccc1)c1ccncn1,5,> 10,112,–
O=C(O)CCCCO/N=C(/c1cncnc1)c1cccc(C(F)(F)F)c1,1.5,0.039,32,–
O=C(O)CCCCO/N=C(\c1cccc(C(F)(F)F)c1)c1cnccn1,11,0.006,190,–
O=C(O)CCCCO/N=C(\c1ccccc1)c1ncccn1,–,> 100,–,inhibition at 273 µM [4]: 0%
O=C(O)CCCCCO/N=C(/c1ccccc1)c1ccncn1,25,> 10,236,–
O=C(O)CCCCCO/N=C(\c1cccc(C(F)(F)F)c1)c1cnccn1,–,–,251,–
O=C(O)CCCCCO/N=C(/c1cccc(C(F)(F)F)c1)c1ccncn1,–,–,184,–
O=C(O)CCCCCO/N=C(\c1cccc(C(F)(F)F)c1)c1ccncn1,1.1,> 10,25,–
O=C(O)CCCCCO/N=C(\c1cccc(C(F)(F)F)c1)c1cccnn1,–,–,241,–
O=C(O)CCCCCO/N=C(/c1ccccc1)c1cncnc1,8.8,> 10,127,–
O=C(O)CCCCO/N=C(\c1cccc(C(F)(F)F)c1)c1cccnn1,10,> 100,78,–
O=C(O)CCCO/N=C(/c1ccccc1)c1ccncn1,–,–,–,inhibition at 273 µM [4]: 38%
O=C(O)CCCCCO/N=C(\c1cccc(C(F)(F)F)c1)c1ncccn1,–,–,291,–
O=C(O)CCCO/N=C(/c1ccccc1)c1cncnc1,–,–,–,inhibition at 273 µM [4]: 17%
O=C(O)CCCCO/N=C(\c1ccccc1)c1cnccn1,47,0.079,91,–
O=C(O)CCCCO/N=C(/c1cccc(C(F)(F)F)c1)c1ncccn1,52,> 10,214,–
O=C(O)CCCCO/N=C(\c1ccccc1)c1ccnnc1,33,0.26,227,–
O=C(O)CCCO/N=C(/c1ccccc1)c1ccnnc1,–,–,–,inhibition at 273 µM [4]: 21%
O=C(O)CCCCO/N=C(\c1cccc(C(F)(F)F)c1)c1ncccn1,99,> 10,272,–

Compound,IC50 [1] [µM],IC50 [2] [µM],EC50 [3] [µM],other results
O=C(O)CCCCO/N=C(/c1ccccc1)c1cnccn1,24,0.62,94,–
O=C(O)CCCCO/N=C(/c1ccccc1)c1ccnnc1,13,8.8,163,–
O=C(O)CCCCCO/N=C(/c1cccc(C(F)(F)F)c1)c1cnccn1,–,–,–,inhibition at 291 µM [5]: 47%
O=C(O)CCCO/N=C(/c1ccccc1)c1cccnn1,–,–,–,inhibition at 273 µM [4]: 2%
O=C(O)CCCO/N=C(\c1ccccc1)c1cccnn1,–,–,–,inhibition at 273 µM [4]: 4%
O=C(O)CCCO/N=C(\c1ccccc1)c1ccncn1,–,–,–,inhibition at 273 µM [4]: 34%
O=C(O)CCCO/N=C(/c1ccccc1)c1ncccn1,–,–,–,inhibition at 273 µM [4]: 0%
O=C(O)CCCCO/N=C(/c1ccccc1)c1ncccn1,–,> 10,–,inhibition at 273 µM [4]: 0%
O=C(O)CCCCO/N=C(/c1ccccc1)c1cccnn1,71,> 100,217,–
O=C(O)CCCCCO/N=C(/c1ccccc1)c1ncccn1,–,–,–,inhibition at 273 µM [4]: 0%
O=C(O)CCCCCO/N=C(\c1ccccc1)c1ccnnc1,7.1,3.8,59,–
O=C(O)CCCCO/N=C(/c1cccc(C(F)(F)F)c1)c1cnccn1,1.5,2.9,65,–
O=C(O)CCCCCO/N=C(\c1ccccc1)c1cccnn1,–,–,203,–
O=C(O)CCCCCO/N=C(/c1ccccc1)c1cnccn1,–,–,216,–
O=C(O)CCCCCO/N=C(\c1ccccc1)c1cnccn1,–,–,131,–
O=C(O)CCCCCO/N=C(\c1cncnc1)c1cccc(C(F)(F)F)c1,–,–,291,–
O=C(O)CCCCO/N=C(\c1ccccc1)c1cncnc1,20,0.075,–,inhibition at 278 µM [6]: 40%
O=C(O)CCCCO/N=C(\c1ccccc1)c1ccncn1,30,> 100,274,–
O=C(O)CCCCO/N=C(/c1ccnnc1)c1cccc(C(F)(F)F)c1,6,0.016,52,–

Compound,IC50 [1] [µM],IC50 [2] [µM],EC50 [3] [µM],other results
O=C(O)CCCO/N=C(\c1ccccc1)c1ncccn1,–,–,–,inhibition at 273 µM [4]: 0%
O=C(O)CCCCO/N=C(\c1cccc(C(F)(F)F)c1)c1ccncn1,1.4,> 10,19,–
O=C(O)CCCO/N=C(\c1ccccc1)c1ccnnc1,–,–,245,–
O=C(O)CCCCCO/N=C(/c1ccccc1)c1ccnnc1,7.7,> 10,81,–
O=C(O)CCCCO/N=C(/c1ccccc1)c1ccncn1,25,> 100,255,–
O=C(O)CCCCCO/N=C(/c1ccccc1)c1cccnn1,–,–,204,–
O=C(O)CCCCCO/N=C(/c1ccnnc1)c1cccc(C(F)(F)F)c1,29,0.693,186,–
O=C(O)CCCO/N=C(\c1ccccc1)c1cncnc1,–,–,–,inhibition at 273 µM [4]: 46%
O=C(O)CCCO/N=C(/c1ccccc1)c1cnccn1,–,–,–,inhibition at 273 µM [4]: 19%
O=C(O)CCCCO/N=C(/c1ccccc1)c1cncnc1,7.2,0.573,191,–
O=C(O)CCCCO/N=C(\c1ccnnc1)c1cccc(C(F)(F)F)c1,1.8,6.63,30,–
O=C(O)CCCCCO/N=C(\c1ccccc1)c1ncccn1,–,–,–,inhibition at 273 µM [4]: 0%
O=C(O)CCCO/N=C(\c1ccccc1)c1cnccn1,–,–,–,inhibition at 273 µM [4]: 47%
O=C(O)CCCCCO/N=C(/c1cncnc1)c1cccc(C(F)(F)F)c1,–,–,200,–
O=C(O)CCCCO/N=C(\c1ccccc1)c1cccnn1,–,> 100,–,IC50 [7]: 104 µM; inhibition at 278 µM [6]: 47%
O=C(O)CCCCO/N=C(/c1cccc(C(F)(F)F)c1)c1ccncn1,2.5,> 100,71,–
O=C(O)CCCCO/N=C(\c1cncnc1)c1cccc(C(F)(F)F)c1,0.36,6.1,12,–
O=C(O)CCCCCO/N=C(\c1ccnnc1)c1cccc(C(F)(F)F)c1,21,> 10,–,inhibition at 291 µM [5]: 26%
O=C(O)CCCCO/N=C(/c1cccnc1)c1cccc(C(F)(F)F)c1 [RIDOGREL],–,0.007,41,–
